Test results as given in ChEMBL document CHEMBL3779840, “Discovery of 2-((3-Amino-4-methylphenyl)amino)-N-(2-methyl-5-(3-(trifluoromethyl)benzamido)phenyl)-4-(methylamino)pyrimidine-5-carboxamide (CHMFL-ABL-053) as a Potent, Selective, and Orally Available BCR-ABL/SRC/p38 Kinase Inhibitor for Chronic Myeloid Leukemia” (J Med Chem, 2016).
Activity calls are given as the source filed them. The rule behind the calls is not given here.

How the values were obtained:
[1] = target: Transcription factor ETV6/Tyrosine-protein kinase ABL1 (Homo sapiens) (UniProt P00519+P41212); conditions: BaF3
K562 [2] = assay: Antitumor activity against human K562 cells xenografted in nu/nu mouse assessed as tumor growth inhibition at 50 mg/kg/day, qd administered through oral gavage measured after 16 days; type: functional; conditions: 384 h, read-out: TGI
Method in brief: (§1)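 Female nu/nu mice bore established K562 xenografts and received daily oral dosing at 25.0 or 50.0 mg/kg/d, or vehicle, starting when tumors reached 200 to 400 mm3, for 16 days. Groups had 5 animals; data are mean ± SEM. Tumor size and body weight were normalized to initial values, and final tumor weight was recorded. Tumor tissue was stained with HE, Ki-67 and TUNEL.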

Mus musculus = assay: Toxicity in nu/nu mouse xenografted with K562 cells assessed as decrease in body weight at 25 and 50 mg/kg/day, qd administered through oral gavage for 16 days measured every day during compound dosing; type: organism-based; conditions: in vivo, 384 h
Method in brief: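 Female nu/nu mice carrying established K562 xenografts received oral treatment once daily at 25.0 or 50.0 mg/kg/d, or vehicle, starting when tumours reached 200 to 400 mm3. There were 5 animals per group and dosing lasted 16 days. Body weight was expressed relative to initial weight (set as 100%), and mortality was recorded. Data are given as mean ± SEM.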

K562 [3] = assay: Induction of apoptosis in human K562 cells xenografted in nu/nu mouse at 25 and 50 mg/kg/day, qd administered through oral gavage measured after 16 days by TUNEL staining-based assay; type: functional, organism-based
Method in brief: as §1

[4] = Antiproliferative activity against mouse BA/F3 cells assessed as cell viability after 72 hrs by CellTiter-Glo or CCK-8 assay; type: cell-based, BaF3
[5] = target: T1, Proto-oncogene tyrosine-protein kinase Src (Homo sapiens, UniProt P12931); assay: Inhibition of full length recombinant human C-terminal His-tagged SRC expressed in Baculovirus expression system
Method in brief: (§2)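 IC50 values were determined with the Invitrogen SelectScreen biochemical kinase assay.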

[6] = target: T2, Mitogen-activated protein kinase 14 (Homo sapiens, UniProt Q16539); assay: Inhibition of P38-alpha phosphorylation in human MEG01 cells at 0.01 to 3 uM after 1 hr by immunoblotting method; type: cell-based; conditions: MEG-01
Method in brief: (§3)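 KU812, K562 and MEG-01 cells were exposed to compound at the indicated concentrations for 1 h. Whole-cell lysates were then analysed by Western blot for phosphorylated signaling proteins.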

MEG-01 = assay: Induction of apoptosis in human MEG01 cells assessed as increase in cleaved caspase3 level at 100 nM after 48 hrs by immunoblotting method; type: functional, cell-based
[7] = target: T2, Mitogen-activated protein kinase 14; assay: Inhibition of P38-alpha phosphorylation in human KU812 cells at 0.01 to 3 uM after 1 hr by immunoblotting method; type: cell-based
Method in brief: as §3

K562 [8] = assay: Induction of apoptosis in human K562 cells assessed as increase in cleaved PARP level at 100 nM after 48 hrs by immunoblotting method; type: functional, cell-based
[9] = Apparent clearance in Sprague-Dawley rat at 1 mg/kg, iv; type: ADME, organism-based; conditions: in vivo, read-out: CL(app) (converted)
[10] = target: Tyrosine-protein kinase HCK (Homo sapiens) (UniProt P08631); conditions: BaF3
BaF3 = conditions: Homo sapiens
[11] = target: T3, Discoidin domain-containing receptor 2 (Homo sapiens) (UniProt Q16832); conditions: BaF3
T3 sequence (whole entry): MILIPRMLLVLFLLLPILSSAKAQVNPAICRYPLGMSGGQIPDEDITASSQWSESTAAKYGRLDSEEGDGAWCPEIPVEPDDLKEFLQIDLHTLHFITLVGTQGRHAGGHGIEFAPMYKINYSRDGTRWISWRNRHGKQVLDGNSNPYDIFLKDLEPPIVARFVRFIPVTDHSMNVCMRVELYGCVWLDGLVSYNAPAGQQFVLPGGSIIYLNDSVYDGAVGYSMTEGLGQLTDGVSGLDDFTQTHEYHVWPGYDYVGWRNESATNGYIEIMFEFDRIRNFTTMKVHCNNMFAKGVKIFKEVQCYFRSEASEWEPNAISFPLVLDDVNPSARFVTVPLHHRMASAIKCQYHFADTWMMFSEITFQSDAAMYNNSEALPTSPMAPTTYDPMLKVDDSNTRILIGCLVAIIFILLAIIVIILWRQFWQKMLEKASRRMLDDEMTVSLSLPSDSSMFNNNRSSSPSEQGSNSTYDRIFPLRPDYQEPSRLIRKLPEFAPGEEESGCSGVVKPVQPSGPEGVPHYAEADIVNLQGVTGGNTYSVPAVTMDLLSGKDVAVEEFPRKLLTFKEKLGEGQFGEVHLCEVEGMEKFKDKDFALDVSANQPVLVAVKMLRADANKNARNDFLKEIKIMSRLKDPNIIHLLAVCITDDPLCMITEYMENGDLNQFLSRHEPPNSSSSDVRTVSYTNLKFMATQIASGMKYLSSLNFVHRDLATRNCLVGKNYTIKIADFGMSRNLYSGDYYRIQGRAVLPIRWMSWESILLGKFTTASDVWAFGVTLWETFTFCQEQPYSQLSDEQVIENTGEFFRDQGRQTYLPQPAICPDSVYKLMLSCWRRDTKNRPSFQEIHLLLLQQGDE

[12] = Antiproliferative activity against human U937 cells assessed as cell viability after 72 hrs by CellTiter-Glo or CCK-8 assay; type: functional; conditions: U-937, 72 h
K562 [13] = assay: Antiproliferative activity against human K562 cells assessed as cell viability after 72 hrs by CellTiter-Glo or CCK-8 assay; type: functional; conditions: K562, 72 h
[14] = target: T1, Proto-oncogene tyrosine-protein kinase Src; assay: Inhibition of SRC phosphorylation in human MEG01 cells at 0.01 to 3 uM after 1 hr by immunoblotting method; type: cell-based; conditions: MEG-01
Method in brief: (§4)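 Cells were treated for 1 h at the indicated concentrations. Whole-cell lysates were then analysed by Western blot for phosphorylation of signalling proteins in the BCR-ABL pathway.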

[15] = Antiproliferative activity against […] CHL cells assessed as cell viability after 72 hrs by CellTiter-Glo or CCK-8 assay; type: cell-based, Cricetulus griseus; conditions: chinese hamster
[16] = target: T1, Proto-oncogene tyrosine-protein kinase Src; assay: Inhibition of SRC phosphorylation in human K562 cells at 0.01 to 3 uM after 1 hr by immunoblotting method; type: cell-based
Method in brief: as §4

[17] = target: Bcr/Abl fusion protein (Homo sapiens) (UniProt P00519+P11274); assay: Inhibition of BCR/ABL in human KU812 cells assessed as downregulation of CrkL phosphorylation at […] site after 1 hr by immunoblotting method; type: cell-based
Method in brief: as §3

[18] = target: Discoidin domain-containing receptor 2 (Homo sapiens, UniProt Q16832); assay: Inhibition of recombinant human GST-tagged DDR2 expressed in Baculovirus expression system
Method in brief: as §2

KU812 cell line = assay: Induction of cell cycle arrest in human KU812 cells assessed as accumulation at G0/G1-phase after 12 hrs by propidium iodide/RNase staining based flow cytometry; type: functional
[19] = Half life in Sprague-Dawley rat at 10 mg/kg, po; type: ADME, organism-based; conditions: in vivo
[20] = Antiproliferative activity against human MEG01 cells assessed as cell viability after 72 hrs by CellTiter-Glo or CCK-8 assay; type: functional; conditions: MEG-01, 72 h

T1 sequence (P12931 2-536 limits assumed): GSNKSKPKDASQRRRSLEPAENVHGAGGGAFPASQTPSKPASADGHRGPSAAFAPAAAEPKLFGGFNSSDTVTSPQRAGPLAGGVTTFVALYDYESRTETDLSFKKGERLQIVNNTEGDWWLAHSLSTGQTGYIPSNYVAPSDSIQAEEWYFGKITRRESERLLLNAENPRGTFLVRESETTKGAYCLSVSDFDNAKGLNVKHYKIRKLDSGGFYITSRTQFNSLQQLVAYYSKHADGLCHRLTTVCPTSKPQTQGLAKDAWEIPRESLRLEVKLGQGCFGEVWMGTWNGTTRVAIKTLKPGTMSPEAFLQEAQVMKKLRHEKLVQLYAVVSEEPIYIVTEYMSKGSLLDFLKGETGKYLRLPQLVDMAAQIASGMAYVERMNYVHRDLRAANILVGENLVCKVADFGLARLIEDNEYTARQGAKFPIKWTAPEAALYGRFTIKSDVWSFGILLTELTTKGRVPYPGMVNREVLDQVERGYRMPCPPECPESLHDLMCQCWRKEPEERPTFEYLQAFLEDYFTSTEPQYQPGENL
T2 sequence (Q16539 whole entry): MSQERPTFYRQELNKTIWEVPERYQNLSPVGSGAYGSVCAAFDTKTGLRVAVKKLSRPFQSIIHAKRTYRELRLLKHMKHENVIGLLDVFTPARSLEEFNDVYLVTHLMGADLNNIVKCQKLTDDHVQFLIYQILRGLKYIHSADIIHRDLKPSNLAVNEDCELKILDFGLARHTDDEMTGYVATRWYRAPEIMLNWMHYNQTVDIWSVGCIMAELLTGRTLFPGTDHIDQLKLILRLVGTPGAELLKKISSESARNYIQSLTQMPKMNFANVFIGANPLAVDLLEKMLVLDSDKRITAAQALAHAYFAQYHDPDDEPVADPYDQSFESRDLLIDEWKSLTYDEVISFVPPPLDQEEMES
Sequence of Bcr/Abl fusion protein (Homo sapiens) (P00519 whole entry, looked up, the tested form may be a part): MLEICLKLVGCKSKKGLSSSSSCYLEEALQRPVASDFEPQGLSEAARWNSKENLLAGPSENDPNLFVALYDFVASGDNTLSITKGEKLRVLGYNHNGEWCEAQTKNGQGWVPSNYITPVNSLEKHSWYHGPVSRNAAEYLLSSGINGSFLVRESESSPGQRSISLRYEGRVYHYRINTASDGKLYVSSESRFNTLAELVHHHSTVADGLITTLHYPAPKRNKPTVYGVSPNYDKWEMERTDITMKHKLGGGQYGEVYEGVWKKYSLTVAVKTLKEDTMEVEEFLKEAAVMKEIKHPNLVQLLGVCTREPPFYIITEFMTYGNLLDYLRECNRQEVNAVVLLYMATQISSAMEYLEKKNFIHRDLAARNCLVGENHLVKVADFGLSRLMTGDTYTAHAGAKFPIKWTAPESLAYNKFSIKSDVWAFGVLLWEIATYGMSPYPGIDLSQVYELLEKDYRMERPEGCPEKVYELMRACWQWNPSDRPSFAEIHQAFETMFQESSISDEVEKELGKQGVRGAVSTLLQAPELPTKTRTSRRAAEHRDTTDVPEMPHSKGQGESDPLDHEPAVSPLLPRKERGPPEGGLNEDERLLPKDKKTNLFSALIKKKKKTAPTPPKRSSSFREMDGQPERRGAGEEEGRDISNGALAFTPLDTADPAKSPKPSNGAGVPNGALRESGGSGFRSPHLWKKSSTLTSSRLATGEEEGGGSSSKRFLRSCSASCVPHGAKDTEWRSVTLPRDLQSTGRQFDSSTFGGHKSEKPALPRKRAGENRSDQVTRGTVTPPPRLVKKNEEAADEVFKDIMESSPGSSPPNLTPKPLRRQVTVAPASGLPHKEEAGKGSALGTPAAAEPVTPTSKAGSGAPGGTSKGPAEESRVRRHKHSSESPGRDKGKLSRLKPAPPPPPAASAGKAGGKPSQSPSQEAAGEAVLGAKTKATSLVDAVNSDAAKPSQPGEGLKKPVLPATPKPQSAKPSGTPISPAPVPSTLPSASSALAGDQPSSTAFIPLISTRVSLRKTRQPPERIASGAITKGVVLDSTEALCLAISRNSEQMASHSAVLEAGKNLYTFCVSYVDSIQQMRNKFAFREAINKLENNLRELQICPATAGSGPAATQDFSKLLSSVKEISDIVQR
Sequence of Bcr/Abl fusion protein (Homo sapiens) (P11274 whole entry, looked up, the tested form may be a part): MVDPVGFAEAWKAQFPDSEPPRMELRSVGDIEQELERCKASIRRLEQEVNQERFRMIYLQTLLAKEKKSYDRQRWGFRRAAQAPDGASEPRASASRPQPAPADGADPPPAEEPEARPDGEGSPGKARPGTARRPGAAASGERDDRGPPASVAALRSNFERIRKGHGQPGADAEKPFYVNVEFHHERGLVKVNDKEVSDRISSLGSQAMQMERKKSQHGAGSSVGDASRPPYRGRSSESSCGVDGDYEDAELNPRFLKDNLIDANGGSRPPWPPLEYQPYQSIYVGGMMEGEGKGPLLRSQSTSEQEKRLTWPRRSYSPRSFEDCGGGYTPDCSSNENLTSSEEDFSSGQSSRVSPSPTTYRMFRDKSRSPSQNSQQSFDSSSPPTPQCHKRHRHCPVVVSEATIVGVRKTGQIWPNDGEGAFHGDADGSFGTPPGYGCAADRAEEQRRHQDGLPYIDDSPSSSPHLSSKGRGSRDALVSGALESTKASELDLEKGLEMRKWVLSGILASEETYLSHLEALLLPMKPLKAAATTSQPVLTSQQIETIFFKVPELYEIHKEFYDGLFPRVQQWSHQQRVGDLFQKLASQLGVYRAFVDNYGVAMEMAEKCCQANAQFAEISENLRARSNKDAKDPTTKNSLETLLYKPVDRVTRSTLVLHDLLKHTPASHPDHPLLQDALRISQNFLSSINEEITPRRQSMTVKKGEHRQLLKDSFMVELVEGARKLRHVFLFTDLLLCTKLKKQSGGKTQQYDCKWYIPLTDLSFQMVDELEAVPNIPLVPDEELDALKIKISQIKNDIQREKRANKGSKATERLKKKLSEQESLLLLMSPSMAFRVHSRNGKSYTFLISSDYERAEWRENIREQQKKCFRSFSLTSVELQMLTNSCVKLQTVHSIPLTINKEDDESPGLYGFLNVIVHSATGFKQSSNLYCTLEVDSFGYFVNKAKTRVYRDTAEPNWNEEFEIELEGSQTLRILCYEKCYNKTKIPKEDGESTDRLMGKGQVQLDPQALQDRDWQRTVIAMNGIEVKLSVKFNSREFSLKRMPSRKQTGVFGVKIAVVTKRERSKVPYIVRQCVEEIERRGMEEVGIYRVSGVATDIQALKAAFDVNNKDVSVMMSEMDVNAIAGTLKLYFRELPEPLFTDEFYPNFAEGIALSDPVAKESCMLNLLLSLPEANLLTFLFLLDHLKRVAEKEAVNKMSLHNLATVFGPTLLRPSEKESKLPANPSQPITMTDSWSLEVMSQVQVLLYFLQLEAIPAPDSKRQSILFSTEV
Sequence of Transcription factor ETV6/Tyrosine-protein kinase ABL1 (Homo sapiens) (P00519 whole entry, looked up): as the sequence (P00519 whole entry, looked up, the tested form may be a part) above
Sequence of Transcription factor ETV6/Tyrosine-protein kinase ABL1 (Homo sapiens) (P41212 whole entry, looked up): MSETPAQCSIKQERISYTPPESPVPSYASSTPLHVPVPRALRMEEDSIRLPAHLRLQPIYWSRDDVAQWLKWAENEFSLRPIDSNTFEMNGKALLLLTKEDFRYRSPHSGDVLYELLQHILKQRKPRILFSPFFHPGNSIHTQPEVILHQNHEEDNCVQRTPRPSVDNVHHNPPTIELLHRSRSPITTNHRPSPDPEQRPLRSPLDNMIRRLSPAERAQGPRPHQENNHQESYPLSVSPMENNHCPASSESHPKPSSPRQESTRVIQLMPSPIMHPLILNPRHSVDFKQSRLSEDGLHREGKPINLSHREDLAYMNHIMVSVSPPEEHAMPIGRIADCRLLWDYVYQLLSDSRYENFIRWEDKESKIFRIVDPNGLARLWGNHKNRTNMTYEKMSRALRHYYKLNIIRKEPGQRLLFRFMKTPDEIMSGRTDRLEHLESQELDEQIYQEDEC
Sequence of Tyrosine-protein kinase HCK (Homo sapiens) (P08631 2-526 limits assumed): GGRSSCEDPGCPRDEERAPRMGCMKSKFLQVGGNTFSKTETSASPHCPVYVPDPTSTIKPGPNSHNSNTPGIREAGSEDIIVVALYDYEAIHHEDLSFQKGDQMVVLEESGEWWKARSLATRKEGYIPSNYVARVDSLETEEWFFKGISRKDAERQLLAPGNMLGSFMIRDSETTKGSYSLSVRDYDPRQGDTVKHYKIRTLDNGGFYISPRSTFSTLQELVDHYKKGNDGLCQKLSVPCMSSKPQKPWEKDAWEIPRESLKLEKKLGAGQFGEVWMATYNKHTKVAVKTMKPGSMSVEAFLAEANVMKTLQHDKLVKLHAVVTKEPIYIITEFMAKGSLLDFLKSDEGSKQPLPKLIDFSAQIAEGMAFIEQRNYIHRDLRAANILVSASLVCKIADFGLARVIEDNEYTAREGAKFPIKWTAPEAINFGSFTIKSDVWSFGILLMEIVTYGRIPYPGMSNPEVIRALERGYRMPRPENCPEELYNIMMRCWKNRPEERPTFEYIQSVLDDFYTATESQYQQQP

Compound: CNc1nc(Nc2ccc(C)c(N)c2)ncc1C(=O)Nc1cc(NC(=O)c2cccc(C(F)(F)F)c2)ccc1C
- GI50 [1]: 53 nM
- inhibition in vivo at 50 mg/kg/day (K562 [2]): 48.3%
- Activity (Mus musculus): Non-toxic
- Activity (K562 [3]): Active
- GI50 at 72 h [4]: > 10 µM
- IC50 [5]: 90 nM
- inhibition [6]: Active
- Activity (MEG-01): Active
- inhibition [7]: Active
- Activity (K562 [8]): Active
- clearance [9]: 25.6 mL/min/kg
- GI50 [10]: 980 nM
- GI50 (BaF3): 313 nM
- GI50 [11]: > 10 µM
- GI50 [12]: > 10 µM
- GI50 (K562 [13]): 14 nM
- inhibition [14]: inactive
- GI50 at 72 h [15]: > 10 µM
- inhibition [16]: inactive
- inhibition [17]: Dose-dependent effect
- IC50 [18]: 457 nM
- Activity (KU812 cell line): Dose-dependent effect
- half-life [19]: 260 min
- GI50 [20]: 16 nM
